Assay results published in ChEMBL document CHEMBL4033794, “Discovery of Trifluoromethyl Glycol Carbamates as Potent and Selective Covalent Monoacylglycerol Lipase (MAGL) Inhibitors for Treatment of Neuroinflammation” (J Med Chem, 2018).
Converted amounts (≈) assume the structure as drawn. The source made the active and inactive calls. No cut-off for these calls is given here.

Legend:
Mus musculus [1] = organism: Mus musculus; settings: C57BL6J, 1 mg/kg
[2] = Volume of distribution in Wistar Hannover rat at 1 mg/kg, iv administered as bolus dose via jugular vein cannula measured up to 24 hrs post dose by HPLC-MS/MS analysis; type: ADME, organism-based; settings: in vivo
How it was run: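 Rats (n = 2) given 1 mg/kg IV bolus via jugular vein cannula, solution in 3% DMA/10% Solutol HS15/10% Miglyol/77% of 20% SBECD in water, 1 mL/kg. Carotid cannula blood pre-dose and 0.083–24 h; plasma by HPLC-MS/MS; non-compartmental analysis.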

CYP1A2 = target: T1, CYP1A2 (Homo sapiens, UniProt P05177); assay: Inhibition of CYP1A2 (unknown origin) at 3 uM; type: ADME
T1 sequence (P05177 whole entry): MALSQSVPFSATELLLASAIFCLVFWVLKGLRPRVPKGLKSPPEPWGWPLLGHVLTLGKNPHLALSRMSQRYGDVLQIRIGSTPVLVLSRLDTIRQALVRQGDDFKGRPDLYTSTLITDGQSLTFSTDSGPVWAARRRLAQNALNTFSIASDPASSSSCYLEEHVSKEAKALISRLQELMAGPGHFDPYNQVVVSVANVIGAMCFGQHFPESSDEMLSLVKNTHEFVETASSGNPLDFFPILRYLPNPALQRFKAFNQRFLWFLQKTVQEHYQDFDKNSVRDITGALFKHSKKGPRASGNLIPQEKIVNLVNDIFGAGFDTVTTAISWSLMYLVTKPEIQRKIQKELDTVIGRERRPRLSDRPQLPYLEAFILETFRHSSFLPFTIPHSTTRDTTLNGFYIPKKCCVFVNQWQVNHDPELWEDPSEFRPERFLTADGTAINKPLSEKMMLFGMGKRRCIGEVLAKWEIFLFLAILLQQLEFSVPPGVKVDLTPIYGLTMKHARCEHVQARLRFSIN
How it was run: (§1)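 Competitive inhibition screen of CYP3A4, 2D6, 2C9, 2C8 and 1A2 using isoform-relevant probe substrates, compound at 3 μM.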

[3] = Kinetic solubility of the compound at pH 7.4; type: physicochemical; settings: buffer, read-out: Kinetic_solubility
[4] = Plasma clearance in non-human primate at 1 mg/kg, iv administered via cephalic vein measured up to 24 hrs post dose by HPLC-MS/MS analysis; type: ADME, organism-based, Macaca mulatta; settings: rhesus monkey
How it was run: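 Fasted male non-human primates (n = 2), fed ~1 h post-dose; 1 mg/kg IV bolus via saphenous or cephalic vein in 3% DMA/10% Solutol HS15/10% Miglyol/77% of 20% SBECD, 0.5 mL/kg. Femoral blood pre-dose and 0.083–24 h; plasma HPLC-MS/MS; non-compartmental analysis.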

[5] = Intrinsic clearance in human liver microsomes; type: ADME, microsome; settings: read-out: CLH
How it was run: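 Substrate depletion in human liver microsomes; intrinsic clearance scaled to mL/min/kg.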

[6] = target: T2, CES1 (liver carboxylesterase 1) (Homo sapiens, UniProt P23141); assay: Inhibition of human CES1 at 10 uM
T2 sequence (P23141 whole entry): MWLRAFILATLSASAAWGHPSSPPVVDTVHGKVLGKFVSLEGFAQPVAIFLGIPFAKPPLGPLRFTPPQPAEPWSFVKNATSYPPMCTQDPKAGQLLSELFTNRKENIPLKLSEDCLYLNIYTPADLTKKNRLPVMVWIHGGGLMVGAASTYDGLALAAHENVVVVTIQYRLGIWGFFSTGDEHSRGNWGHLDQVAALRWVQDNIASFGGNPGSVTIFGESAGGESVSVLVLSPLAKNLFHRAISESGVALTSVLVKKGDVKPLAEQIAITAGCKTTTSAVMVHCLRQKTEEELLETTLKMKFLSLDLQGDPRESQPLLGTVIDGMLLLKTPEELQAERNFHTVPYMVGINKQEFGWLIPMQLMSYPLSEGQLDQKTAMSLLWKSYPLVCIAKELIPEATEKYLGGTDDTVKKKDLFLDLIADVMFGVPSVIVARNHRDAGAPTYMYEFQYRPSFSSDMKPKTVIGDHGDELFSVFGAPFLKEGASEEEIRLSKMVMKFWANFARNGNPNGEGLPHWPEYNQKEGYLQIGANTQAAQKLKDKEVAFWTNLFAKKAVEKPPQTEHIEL
How it was run: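 Panel of 42 human serine hydrolases, each exposed to inhibitor at 10 µM; activity expressed as percent inhibition.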

CYP2D6 = CYP2D6 (Homo sapiens, UniProt P10635); assay: Inhibition of CYP2D6 (unknown origin) at 3 uM; type: ADME
How it was run: as §1

[7] = Ratio of AUClast in C57BL6J mouse brain to plasma at 1 mg/kg, sc measured up to 24 hrs post dose by HPLC-MS/MS analysis; settings: brain and plasma
[8] = Plasma clearance in Beagle dog at 1 mg/kg, iv administered via cephalic vein measured up to 24 hrs post dose by HPLC-MS/MS analysis; type: ADME, organism-based, Canis lupus familiaris
How it was run: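 Fasted male beagles (n = 2), fed ~4 h post-dose, given 1 mg/kg IV bolus via cephalic vein in 3% DMA/10% Solutol HS15/10% Miglyol/77% of 20% SBECD, 0.5 mL/kg. Jugular blood pre-dose and 0.083–24 h; plasma HPLC-MS/MS; non-compartmental analysis.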

Mus musculus [9] = assay: Anti-inflammatory activity in C57BL6J mouse assessed as reduction in LPS-induced TNFalpha levels in brain at 1 mg/kg, sc administered 30 mins after LPS challenge measured at 4 hrs post LPS challenge; type: functional, organism-based
How it was run: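 LPS 20 mg/kg IP or saline, then 1 mg/kg SC compound or vehicle at 30 min; hemi-brains taken at 4 h, homogenized in PBS with protease inhibitors, spun 100,000 rcf 45 min at 4°C; IL-1β and TNFα measured by Meso Scale electrochemiluminescence panel, with protein measured by BCA.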

[10] = Drug metabolism in human hepatocytes assessed as glucuronide conjugate formation; type: ADME, cell-based, Hepatocyte
[11] = Thermodynamic solubility of the compound at pH 6.5 after 24 hrs; type: physicochemical; settings: buffer, read-out: Therm_solubility

CYP2D6, sequence (P10635 whole entry): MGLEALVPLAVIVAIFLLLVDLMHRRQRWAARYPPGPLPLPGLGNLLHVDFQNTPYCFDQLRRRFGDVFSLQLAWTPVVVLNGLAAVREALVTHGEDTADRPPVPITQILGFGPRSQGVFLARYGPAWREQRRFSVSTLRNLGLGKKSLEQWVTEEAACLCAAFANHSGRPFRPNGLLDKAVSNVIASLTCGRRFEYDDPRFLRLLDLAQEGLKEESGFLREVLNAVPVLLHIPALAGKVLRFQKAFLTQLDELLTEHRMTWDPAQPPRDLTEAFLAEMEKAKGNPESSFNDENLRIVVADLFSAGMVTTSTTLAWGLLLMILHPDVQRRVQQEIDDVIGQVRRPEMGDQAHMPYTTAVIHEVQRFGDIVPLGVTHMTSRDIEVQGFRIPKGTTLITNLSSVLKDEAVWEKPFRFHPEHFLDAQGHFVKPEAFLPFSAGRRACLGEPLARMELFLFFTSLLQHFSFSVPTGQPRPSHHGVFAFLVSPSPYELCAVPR

Vd [2]: 3.1 L/kg
inhibition at 3 µM (CYP1A2): < 10%
solubility kinetic [3]: 115 µM (≈ 45.9 µg/mL)
clearance [4]: 16 mL/min/kg
CLint scaled [5]: < 8 mL/min/kg
inhibition at 10 µM [6]: 80%
inhibition at 3 µM (CYP2D6): < 10%
Kp at 24 h [7]: 2.4
clearance [8]: 21 mL/min/kg
Drug metabolism [10]: Metabolite_Detected
solubility thermodynamic at 24 h [11]: 25 µM (≈ 9.98 µg/mL)
Compound: O=C(O[C@H](CO)C(F)(F)F)N1C[C@@H]2[C@H](C1)[C@H]2c1ccn(-c2ccc(F)cc2)n1
inhibition (Mus musculus [1]): Active
Activity (Mus musculus [9]): Active
